This note sets out measurements from ChEMBL document CHEMBL3576759, “Antineoplastic agents. 599. Total synthesis of dolastatin 16” (2015).

Molecules are shown by their SMILES. In brackets after ≈: the same amount, converted by molar mass.

Experiment [1] is described as follows: Growth inhibition of human BxPC3 cells using DMSO as solvent after 48 hrs by sulforhodamine B assay. Format: functional, BXPC-3. Put shortly:
(§1)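 NCI-standard SRB protocol. Cells in RPMI1640 with 5% fetal bovine serum were seeded in 96-well plates and held 24 h before serial compound dilutions were added. After 48 h, cells were fixed with trichloroacetic acid, stained with sulforhodamine B and read by optical density. GI50 is the concentration giving 50% reduction in net protein increase.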
A general note: Sulforhodamine B stains cellular protein and so reports cell mass.

Experiment [2] concerns MCF7. As to the kind of experiment: Growth inhibition of human MCF7 cells using DMSO as solvent after 48 hrs by sulforhodamine B assay. In kind it is functional. Put shortly: as §1
The test system of experiment [3] is SF-268. As to the kind of experiment: Growth inhibition of human SF268 cells using DMSO as solvent after 48 hrs by sulforhodamine B assay. In kind it is functional. The gist of the method: as §1
Experiment [4] relates to NCI-H460. Briefly: Growth inhibition of human NCI-H460 cells using DMSO as solvent after 48 hrs by sulforhodamine B assay. Format: functional. Put shortly: as §1
Experiment [5] can be described thus: Growth inhibition of human KM20L2 cells using DMSO as solvent after 48 hrs by sulforhodamine B assay. Format: functional, KM-20L2. Put shortly:
as §1

The test system of experiment [6] is DU-145. As to the kind of experiment: Growth inhibition of human DU145 cells using DMSO as solvent after 48 hrs by sulforhodamine B assay. In kind it is functional. The gist of the method:
as §1

Experiment [7] can be described thus: Growth inhibition of human BxPC3 cells using MeOH as solvent after 48 hrs by sulforhodamine B assay. In kind it is functional. The note with it: BXPC-3, 48 h. Put shortly:
as §1

In experiment [8] the test system is MCF7. As to the kind of experiment: Growth inhibition of human MCF7 cells using MeOH as solvent after 48 hrs by sulforhodamine B assay. In kind it is functional. The note with it: MCF7, 48 h. Put shortly: as §1
Experiment [9] has as its system SF-268. As to the kind of experiment: Growth inhibition of human SF268 cells using MeOH as solvent after 48 hrs by sulforhodamine B assay. Particulars: SF-268, 48 h. Format: functional. Put shortly:
as §1

The subject of experiment [10] is NCI-H460. Briefly: Growth inhibition of human NCI-H460 cells using MeOH as solvent after 48 hrs by sulforhodamine B assay. Particulars: NCI-H460, 48 h. Format: functional. Put shortly: as §1
A short description of experiment [11]: Growth inhibition of human KM20L2 cells using MeOH as solvent after 48 hrs by sulforhodamine B assay. Format: functional. The note with it: KM-20L2, 48 h. The gist of the method:
as §1

Experiment [12] concerns DU-145. Briefly: Growth inhibition of human DU145 cells using MeOH as solvent after 48 hrs by sulforhodamine B assay. Format: functional. The note with it: DU-145, 48 h. Put shortly: as §1

What is called GI50 is the concentration that inhibits growth by half. A low value points to greater sensitivity of the cells. Regarding `CC(C)[C@H]1NC(=O)[C@@H]2CCCN2C(=O)[C@H]([C@H](C)Cc2ccccc2)NC(=O)[C@@H]2CCCN2C(=O)[C@@H](C(C)C)N(C)C(=O)[C@@H](C(C)C)OC(=O)[C@@H]2CCCN2C(=O)[C@H](C)OC(=O)[C@@H]1C` (stereo in doubt; 1), the GI50 (in experiment [1]; in the experiment on MCF7 [2]; in the experiment with SF-268 [3]; with NCI-H460 [4]; in experiment [5]; with DU-145 [6]) was over 10 µg/mL throughout. In addition, the GI50 (in experiment [7]; in the experiment with MCF7 [8]; in the experiment with SF-268 [9]; with NCI-H460 [10]; in [11]; with DU-145 [12]) was over 10 µg/mL in each case.

Regarding `CC(C)[C@H]1NC(=O)[C@@H]2CCCN2C(=O)[C@H]([C@H](C)Cc2ccccc2)NC(=O)[C@@H]2CCCN2C(=O)[C@@H](C(C)C)N(C)C(=O)[C@@H](C(C)C)OC(=O)[C@@H]2CCCN2C(=O)[C@H](C)OC(=O)[C@@H]1C` (stereo in doubt), the GI50 in [1] was 0.05 µg/mL (≈ 0.0569 µM); with MCF7 [2], 0.027 µg/mL (≈ 0.0307 µM); in the experiment with SF-268 [3], 0.016 µg/mL (≈ 0.0182 µM); in the experiment with NCI-H460 [4] it was 0.27 µg/mL (≈ 0.307 µM); in [5], 0.013 µg/mL (≈ 0.0148 µM); with DU-145 [6] it was 0.009 µg/mL (≈ 0.0102 µM).
